Assays:
Format in all cases: functional
CCRF-CEM = assay: Growth inhibition of human CCRF-CEM cells after 48 hrs
Method in brief: (§1)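 NCI ~60-line screen. Cells were grown in RPMI 1640 with 5% FBS and 2 mM L-glutamine and plated at 5000–40000 cells/well. After a 24 h preincubation, five drug concentrations from DMSO stocks were added for 48 h at 37 °C. Cells were TCA-fixed, stained with SRB and read at 515 nm. GI50 was taken from time-zero and control absorbances and reported as pGI50.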

HL-60 = assay: Growth inhibition of human HL60 cells after 48 hrs; settings: HL-60, 48 h; method in brief: as §1
K562 = assay: Growth inhibition of human K562 cells after 48 hrs; settings: K562, 48 h; method in brief: as §1
MOLT-4 = assay: Growth inhibition of human MOLT4 cells after 48 hrs; settings: MOLT-4, 48 h; method in brief: as §1
[1] = Growth inhibition of human HS578T cells after 48 hrs; settings: Hs-578T; method in brief: as §1
MDA-MB-435 = assay: Growth inhibition of human MDA-MB435 cells after 48 hrs; settings: MDA-MB-435, 48 h; method in brief: as §1
T47D = assay: Growth inhibition of human T47D cells after 48 hrs
Method in brief: (§2)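 NCI 60-line screen: cells in RPMI 1640 with 5% FBS and 2 mM L-glutamine, plated at 5000–40000 cells/well, grown 24 h (37 °C, 5% CO₂), then exposed to five 10-fold or ½-log dilutions (DMSO stock) for 48 h. Fixed with TCA (final 10% for adherent cells, 16% for suspension cells), then SRB stained with absorbance at 515 nm. GI50 from percentage growth relative to time-zero and control wells.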

A549 = assay: Growth inhibition of human A549 cells after 48 hrs; settings: A549, 48 h; method in brief: as §1
NCI-H226 = assay: Growth inhibition of human NCI-H226 cells after 48 hrs; settings: NCI-H226, 48 h; method in brief: as §1
NCI-H23 = assay: Growth inhibition of human NCI-H23 cells after 48 hrs; settings: Homo sapiens, NCI-H23, 48 h; method in brief: as §1
NCI-H322M = assay: Growth inhibition of human NCI-H322M cells after 48 hrs; method in brief: as §1
NCI-H460 = assay: Growth inhibition of human NCI-H460 cells after 48 hrs; settings: NCI-H460, 48 h; method in brief: as §1
NCI-H522 = assay: Growth inhibition of human NCI-H522 cells after 48 hrs; settings: NCI-H522, 48 h; method in brief: as §1
HCT-116 = assay: Growth inhibition of human HCT116 cells after 48 hrs; settings: HCT-116, 48 h; method in brief: as §1
KM12 = assay: Growth inhibition of human KM12 cells after 48 hrs; settings: KM12, 48 h; method in brief: as §1
SF-295 = assay: Growth inhibition of human SF295 cells after 48 hrs; settings: SF-295, 48 h; method in brief: as §1
SNB-19 = assay: Growth inhibition of human SNB19 cells after 48 hrs; settings: SNB-19, 48 h; method in brief: as §2
U-251 = assay: Growth inhibition of human U251 cells after 48 hrs; settings: U-251, 48 h; method in brief: as §2
LOX IMVI = assay: Growth inhibition of human LOXIMVI cells after 48 hrs; method in brief: as §1
M14 = assay: Growth inhibition of human M14 cells after 48 hrs; settings: M14, 48 h; method in brief: as §1
UACC-257 = assay: Growth inhibition of human UACC257 cells after 48 hrs; settings: UACC-257, 48 h; method in brief: as §2
IGROV-1 = assay: Growth inhibition of human IGROV1 cells after 48 hrs; settings: IGROV-1, 48 h; method in brief: as §1
OVCAR-3 = assay: Growth inhibition of human OVCAR-3 cells after 48 hrs; settings: OVCAR-3, 48 h; method in brief: as §1
OVCAR-5 = assay: Growth inhibition of human OVCAR5 cells after 48 hrs; settings: OVCAR-5, 48 h; method in brief: as §1
786-0 = assay: Growth inhibition of human 786-0 cells after 48 hrs; settings: 786-0, 48 h; method in brief: as §1
A498 = assay: Growth inhibition of human A498 cells after 48 hrs; settings: A498, 48 h; method in brief: as §1
ACHN = assay: Growth inhibition of human ACHN cells after 48 hrs; method in brief: as §1
CAKI-1 = assay: Growth inhibition of human CAKI1 cells after 48 hrs; settings: CAKI-1, 48 h; method in brief: as §1
TK-10 = assay: Growth inhibition of human TK10 cells after 48 hrs; settings: TK-10, 48 h; method in brief: as §2
UO-31 = assay: Growth inhibition of human UO31 cells after 48 hrs; settings: UO-31, 48 h; method in brief: as §2
MCF7 = assay: Growth inhibition of human MCF7 cells after 48 hrs; settings: MCF7, 48 h; method in brief: as §1
[2] = read-out: Log LC50 (the source's name) (converted)

Question: Which results are given for `Cn1c2ccccc2c2c(=O)n(CCCC(=O)NCC(=O)N(C(=O)NC3CCCCC3)C3CCCCC3)c3c(-c4ccccc4)nnn3c21`?
Answer: GI50 (CCRF-CEM): 8.32 µM; LC50 (CCRF-CEM): > 100 µM; TGI (CCRF-CEM; read-out: pTGI (converted)): 57.5 µM; GI50 (HL-60): 2.88 µM; LC50 (HL-60): > 100 µM; TGI (HL-60; read-out: pTGI (converted)): 8.32 µM; GI50 (K562): 22.9 µM; LC50 (K562): > 50.1 µM; TGI (K562; read-out: pTGI (converted)): > 100 µM; GI50 (MOLT-4): 14.5 µM; LC50 (MOLT-4): > 100 µM; TGI (MOLT-4; read-out: pTGI (converted)): > 100 µM; GI50 [1]: 9.33 µM; LC50 (50% lethal concentration) [1]: > 100 µM; TGI ([1]; read-out: pTGI (converted)): > 100 µM; GI50 (MDA-MB-435): 25.1 µM; LC50 (MDA-MB-435): > 100 µM; TGI (MDA-MB-435; read-out: pTGI (converted)): > 100 µM; CC50 (T47D; [2]): > 100 µM; TGI (T47D; read-out: pTGI (converted)): > 100 µM; GI50 (A549): 38 µM; CC50 (A549; [2]): > 50.1 µM; TGI (A549; read-out: pTGI (converted)): > 50.1 µM; GI50 (NCI-H226): 39.8 µM; CC50 (NCI-H226; [2]): > 100 µM; TGI (NCI-H226; read-out: pTGI): > 100 µM; GI50 (NCI-H23): 15.5 µM; CC50 (NCI-H23; [2]): 69.2 µM; TGI (NCI-H23; read-out: pTGI (converted)): 33.1 µM; GI50 (NCI-H322M): > 100 µM; LC50 (NCI-H322M): > 100 µM; TGI (NCI-H322M; read-out: pTGI (converted)): > 100 µM; GI50 (NCI-H460): 32.4 µM; LC50 (NCI-H460): > 100 µM; TGI (NCI-H460; read-out: pTGI (converted)): > 100 µM; GI50 (NCI-H522): 15.8 µM; LC50 (NCI-H522): > 100 µM; TGI (NCI-H522; read-out: pTGI (converted)): 81.3 µM; GI50 (HCT-116): 14.1 µM; LC50 (HCT-116): > 100 µM; TGI (HCT-116; read-out: pTGI (converted)): 42.7 µM; GI50 (KM12): 31.6 µM; LC50 (KM12): > 100 µM; TGI (KM12; read-out: pTGI (converted)): > 100 µM; GI50 (SF-295): > 100 µM; LC50 (SF-295): > 100 µM; TGI (SF-295; read-out: pTGI (converted)): > 100 µM; LC50 (SNB-19): > 100 µM; TGI (SNB-19; read-out: pTGI (converted)): > 100 µM; GI50 (U-251): 12.3 µM; LC50 (U-251): > 100 µM; TGI (U-251; read-out: pTGI (converted)): 38 µM; GI50 (LOX IMVI): 13.2 µM; LC50 (lethal concentration, 50% cell kill) (LOX IMVI): > 100 µM; TGI (LOX IMVI; read-out: pTGI (converted)): 97.7 µM; GI50 (M14): 30.9 µM; LC50 (M14): > 100 µM; TGI (M14; read-out: pTGI (converted)): > 100 µM; GI50 (UACC-257): 66.1 µM; LC50 (UACC-257): > 100 µM; TGI (UACC-257; read-out: pTGI (converted)): > 100 µM; GI50 (IGROV-1): 2.82 µM; LC50 (IGROV-1): > 100 µM; TGI (IGROV-1; read-out: pTGI (converted)): 33.1 µM; GI50 (OVCAR-3): 19.5 µM; LC50 (OVCAR-3): > 100 µM; TGI (OVCAR-3; read-out: pTGI (converted)): 95.5 µM; GI50 (OVCAR-5): 15.5 µM; LC50 (concentration killing 50% of cells) (OVCAR-5): 69.2 µM; TGI (OVCAR-5; read-out: pTGI (converted)): 32.4 µM; GI50 (786-0): 18.6 µM; LC50 (786-0): > 100 µM; TGI (786-0; read-out: pTGI (converted)): 44.7 µM; GI50 (A498): 30.9 µM; CC50 (A498; [2]): > 100 µM; TGI (A498; read-out: pTGI (converted)): > 100 µM; GI50 (ACHN): 26.3 µM; LC50 (ACHN): > 100 µM; TGI (ACHN; read-out: pTGI (converted)): > 100 µM; GI50 (CAKI-1): 32.4 µM; LC50 (concentration killing 50% of cells) (CAKI-1): > 100 µM; TGI (CAKI-1; read-out: pTGI (converted)): 37.2 µM; GI50 (TK-10): > 100 µM; LC50 (TK-10): > 100 µM; TGI (TK-10; read-out: pTGI (converted)): > 100 µM; GI50 (UO-31): 31.6 µM; LC50 (UO-31): > 100 µM; TGI (UO-31; read-out: pTGI (converted)): > 100 µM; GI50 (MCF7): 3.63 µM; LC50 (MCF7): > 100 µM; TGI (MCF7; read-out: pTGI (converted)): > 100 µM

From ChEMBL document CHEMBL1142436, “Design and synthesis of 4-substituted indolo[3,2-e][1,2,3]triazolo[1,5-a]pyrimidine derivatives with antitumor activity” (2008)
